From ChEMBL document CHEMBL5252642, “Design and synthesis of naturally-inspired SARS-CoV-2 inhibitors” (RSC Med Chem, 2023)
Active and inactive are the calls of the source. The calls are words filed in the database; no cut-off is given here.

What was measured:
[1] = Cytotoxicity against human A549-ACE2 cells; assay type: toxicity, cell-based
Summary of the method: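 A549-ACE2 cells (2,000/well) were exposed to compounds for 72 h. Viability was read as CellTiter-Glo luminescence. Controls were 0.5% DMSO and 10 µM camptothecin. Values come from triplicate dose-response curves.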

SARS-CoV-2 = assay: Antiviral activity against SARS-CoV-2 BetaCoV/France/IDF0372/2020 infected human A549-ACE2 cells assessed as inhibition of viral replication by qRT-PCR analysis; assay type: functional, organism-based; details: Severe acute respiratory syndrome coronavirus 2, BetaCoV/France/IDF0372/2020, A549-ACE2
[2] = target: Replicase polyprotein 1ab (Severe acute respiratory syndrome coronavirus 2) (UniProt P0DTD1); assay: (§1) Inhibition of SARS-CoV-2 nsp14 guanine-N7-methyltransferase activity
Summary of the method: (§2)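 Compounds were serially titrated from 8 µM to 2 mM DMSO stocks, giving 5% DMSO final. They were preincubated 2 h at 23 °C with 1.5 nM nsp14 in 20 mM Tris-HCl pH 7.5, 0.25 mM MgCl2, 1 mM TCEP and 0.01% Triton X-100. Then 50 nM RNA and 0.25 µM 3H-SAM were added for 20 min. Radioactivity was read. Tests were in triplicate, with SAH as positive control and curves constrained to 0–100.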

[3] = tested on: Severe acute respiratory syndrome coronavirus 2; assay: (§3) Inhibition of SARS-CoV-2 N-terminus His tagged nsp10/nsp16 complex expressed in Escherichia coli using [3H]SAM as substrate by scintillation proximity assay
Summary of the method: (§4)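 Compounds were serially titrated from 8 µM to 2 mM DMSO stocks, giving 5% DMSO final. They were preincubated 2 h at 23 °C with 125 nM nsp10–nsp16 (8:1) in 50 mM Tris-HCl pH 7.5, 1.5 mM MgCl2, 1 mM TCEP and 0.01% Triton X-100. Then 0.8 µM RNA and 2 µM SAM (30% 3H-SAM) were added for 30 min at 23 °C. Radioactivity was read. Tests were in triplicate, with curves constrained to 0–100.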

[4] = target: Replicase polyprotein 1ab (Severe acute respiratory syndrome coronavirus 2, UniProt P0DTD1); assay: as §1; summary of the method: as §2
[5] = as §3; set-up: species or system Severe acute respiratory syndrome coronavirus 2; summary of the method: as §4

COc1ccc(CCN2C[C@H]3O[C@]4(C2)CN(S(=O)(=O)c2ccc(C)cc2)[C@]2(C(C)C)C=CC(=O)[C@H]3[C@H]42)cc1
CC50 [1]: 6.6 µM
EC50 (SARS-CoV-2): 13 µM

Cc1ccc(S(=O)(=O)N2C[C@@]34CN(Cc5nc6ccccc6s5)C[C@@H](O3)[C@@H]3[C@H]4[C@@]2(C(C)C)CC[C@@H]3O)cc1
CC50 [1]: 12 µM
EC50 (SARS-CoV-2): 6.6 µM

Cc1ccc(S(=O)(=O)N2C[C@@]34CN(Cc5ccccc5)C[C@@H](O3)[C@@H]3[C@H]4[C@@]2(C(C)C)C=C[C@@H]3O)cc1
CC50 [1]: > 50 µM
EC50 (SARS-CoV-2): 17 µM

Cc1ccc(S(=O)(=O)N2C[C@@]34CN(C)C[C@@H](O3)[C@H]3[C@@H](Oc5ncccn5)CC[C@]2(C(C)C)[C@H]34)cc1
CC50 [1]: 17 µM
EC50 (SARS-CoV-2): 20 µM

Cc1ccc(S(=O)(=O)N2C[C@@]34CN(C(=O)c5ccc(N)cn5)C[C@@H](O3)[C@@H]3[C@H]4[C@@]2(C(C)C)CC[C@@H]3O)cc1
CC50 [1]: > 50 µM
EC50 (SARS-CoV-2): 37 µM

Cc1ccc(S(=O)(=O)N2C[C@@]34CNC[C@@H](O3)[C@H]3C(=O)CC[C@]2(C(C)C)[C@H]34)cc1
CC50 [1]: > 50 µM
EC50 (SARS-CoV-2): > 50 µM

COc1ccc(CCN2C[C@H]3O[C@]4(C2)CN(S(=O)(=O)c2ccc(C)cc2)[C@]2(C(C)C)C=C[C@H](O)[C@H]3[C@H]42)cc1
inhibition [2]: inactive
inhibition [3]: inactive
CC50 [1]: 12 µM
EC50 (SARS-CoV-2): 3.7 µM

Cc1ccc(S(=O)(=O)N2C[C@@]34CN(Cc5nc6ccccc6s5)C[C@@H](O3)[C@H]3C(=O)CC[C@]2(C(C)C)[C@H]34)cc1
CC50 [1]: 37 µM
EC50 (SARS-CoV-2): 5.3 µM

Cc1ccc(S(=O)(=O)N2C[C@@]34CN(C(=O)c5ccc(F)cc5N)C[C@@H](O3)[C@@H]3[C@H]4[C@@]2(C(C)C)CC[C@@H]3O)cc1
CC50 [1]: 20 µM
EC50 (SARS-CoV-2): 14 µM

Cc1ccc(S(=O)(=O)N2C[C@@]34CN(C(=O)C5CC5)C[C@@H](O3)[C@H]3[C@@H](Oc5ncccn5)CC[C@]2(C(C)C)[C@H]34)cc1
CC50 [1]: > 50 µM
EC50 (SARS-CoV-2): > 40 µM

Cc1ccc(S(=O)(=O)N2C[C@@]34CN(C)C[C@@H](O3)[C@H]3C(=O)CC[C@]2(C(C)C)[C@H]34)cc1
CC50 [1]: > 50 µM
EC50 (SARS-CoV-2): > 50 µM

Nc1ncnc2c1ncn2[C@@H]1O[C@H](CSCC[C@H](N)C(=O)O)[C@@H](O)[C@H]1O [S-ADENOSYLHOMOCYSTEINE]
IC50 [4]: 0.22 µM
IC50 [5]: 3.9 µM

Cc1ccc(S(=O)(=O)N2C[C@@]34CN(Cc5ccccc5)C[C@@H](O3)[C@H]3C(=O)C=C[C@]2(C(C)C)[C@H]34)cc1
CC50 [1]: 14 µM
EC50 (SARS-CoV-2): 16 µM

CNC(=O)N1C[C@H]2O[C@]3(C1)CN(S(=O)(=O)c1ccc(C)cc1)[C@]1(C(C)C)CC[C@H](O)[C@H]2[C@H]31
CC50 [1]: > 50 µM
EC50 (SARS-CoV-2): > 50 µM

COCn1ccc(N2C[C@H]3O[C@]4(C2)CN(S(=O)(=O)c2ccc(C)cc2)[C@]2(C(C)C)CC[C@H](O)[C@H]3[C@H]42)nc1=O
CC50 [1]: > 50 µM
EC50 (SARS-CoV-2): > 17 µM

Cc1ccc(S(=O)(=O)N2C[C@@]34CN(Cc5ccccc5)C[C@@H](O3)[C@H]3C(=O)CC[C@]2(C(C)C)[C@H]34)cc1
CC50 [1]: 5.8 µM
EC50 (SARS-CoV-2): 8.4 µM

COc1ccc(CCN2C[C@H]3O[C@]4(C2)CN(S(=O)(=O)c2ccc(C)cc2)[C@]2(C(C)C)C=C[C@H](Oc5ncccn5)[C@H]3[C@H]42)cc1
EC50 (SARS-CoV-2): > 50 µM

Cc1ccc(S(=O)(=O)N2C[C@@]34CN(C(=O)c5cccs5)C[C@@H](O3)[C@@H]3[C@H]4[C@@]2(C(C)C)CC[C@@H]3O)cc1
CC50 [1]: > 50 µM
EC50 (SARS-CoV-2): 16 µM

COc1cc(CN2C[C@H]3O[C@]4(C2)CN(S(=O)(=O)c2ccc(C)cc2)[C@]2(C(C)C)CC[C@H](OCCCN(C)C)[C@H]3[C@H]42)cc(OC)c1
IC50 [4]: > 100 µM
inhibition [3]: inactive
CC50 [1]: 7.7 µM
EC50 (SARS-CoV-2): 1.4 µM

Cc1ccc(S(=O)(=O)N2C[C@@]34CN(C(=O)c5cccs5)C[C@@H](O3)[C@H]3[C@@H](Oc5cc(C)nc(N)n5)CC[C@]2(C(C)C)[C@H]34)cc1
CC50 [1]: > 50 µM
EC50 (SARS-CoV-2): > 50 µM

COc1cc(CN2C[C@H]3O[C@]4(C2)CN(S(=O)(=O)c2ccc(C)cc2)[C@]2(C(C)C)CC[C@H](O)[C@H]3[C@H]42)cc(OC)c1
CC50 [1]: 13 µM
EC50 (SARS-CoV-2): 5.6 µM

Cc1ccc(S(=O)(=O)N2C[C@@]34CN(Cc5ccccc5)C[C@@H](O3)[C@H]3[C@@H](Oc5ncccn5)CC[C@]2(C(C)C)[C@H]34)cc1
CC50 [1]: 6.3 µM
EC50 (SARS-CoV-2): 6.2 µM

Cc1ccc(S(=O)(=O)N2C[C@@]34CN(CCc5c[nH]c6ccccc56)C[C@@H](O3)[C@@H]3[C@H]4[C@@]2(C(C)C)CC[C@@H]3O)cc1
CC50 [1]: 13 µM
EC50 (SARS-CoV-2): 8.3 µM
